# Measured values collected from several papers.
# Each line is one published result; the experiments were not run side by side.
SMILES,assay,system,logP
CC1=NN(CNc2ccc(C(=O)O)cc2)C(=O)C1=NNn1c(-c2ccccc2)nc2ccccc2c1=O,,,4.15
N#Cc1[nH]nnc1-c1cccc(-c2cc(F)cc(C(F)(F)F)c2)c1,potentiometric,,5.2
CC1=NN(CNC(=O)c2ccccc2)C(=O)C1=NNn1c(-c2ccccc2)nc2ccccc2c1=O,,,4.09
Nc1nc(-c2ccccc2)nc2[nH]nc(Nc3ccc(C(F)(F)F)cc3)c12,,,2.85
N#Cc1[nH]nnc1-c1cc(Cl)cc(/C=C/c2cccc(C(F)(F)F)c2)c1,potentiometric,,5.4
C=C[C@H]1C[N@]2CC[C@H]1C[C@@H]2C(O)c1ccnc2ccc(OC)cc12 (stereo partly shown),,water,3.17
CS(=O)(=O)N1CCN(Cc2cc3nc(-c4cccc5[nH]ncc45)nc(N4CCOCC4)c3s2)CC1,,,3.22
CNC(=O)c1ccccc1Sc1ccc2c(/C=C/c3ccccn3)n[nH]c2c1,,,3.1
Cc1cc(Cl)cc(S(C)(=O)=O)c1NC(=O)c1cc(Br)nn1-c1ncccc1Cl,potentiometric,,4.34
CC(=O)NCN1N=C(C)C(=NNn2c(-c3ccccc3)nc3ccccc3c2=O)C1=O,,,2.24
CCc1nc(N)nc(N)c1-c1ccc(Cl)cc1,,,3.14
CC1=NN(CNc2c(O)c(S(=O)(=O)O)cc3ccccc23)C(=O)C1=NNn1c(-c2ccccc2)nc2ccccc2c1=O,,,5.01
O=C(O)CCCNC(=O)c1ccc(O)c2ncccc12,,,0.71
CCCCC1=NC2(CCCC2)C(=O)N1Cc1ccc(-c2ccccc2S(=O)(=O)Nc2noc(C)c2C)c(COCC)c1,,,4.26
CC1=NN(CNc2ccc(Cl)cc2)C(=O)C1=NNn1c(-c2ccccc2)nc2ccccc2c1=O,,,5.1
CNCc1cc(-c2ccccc2F)n(S(=O)(=O)c2cccnc2)c1,,,2.74
